# Source: PubChem BioAssay (The Scripps Research Institute Molecular Screening Center)
# S1P3 agonist – activates the human S1P3 receptor; Q99500; S1P3 NFAT-BLA reporter cells, agonism, FRET ratio; relative to 1 µM S1P, basal subtracted; activation, % at 4.5 µM; 60,000 tested, 0.1% active;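 active means activation above the screen-wide mean plus 3 SD, cut at about 4.5% in these data, passing the limit was not always enough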
# Target sequence (Q99500 whole entry, looked up): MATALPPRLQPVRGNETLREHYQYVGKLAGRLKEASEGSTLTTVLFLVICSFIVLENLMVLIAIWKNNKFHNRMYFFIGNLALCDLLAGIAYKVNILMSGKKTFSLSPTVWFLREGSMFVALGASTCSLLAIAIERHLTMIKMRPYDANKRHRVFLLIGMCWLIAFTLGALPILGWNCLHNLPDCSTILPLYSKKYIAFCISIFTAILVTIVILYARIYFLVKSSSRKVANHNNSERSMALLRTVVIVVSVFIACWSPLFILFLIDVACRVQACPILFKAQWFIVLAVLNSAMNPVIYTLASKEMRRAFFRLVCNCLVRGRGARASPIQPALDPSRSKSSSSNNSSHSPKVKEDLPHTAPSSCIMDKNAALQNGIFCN
#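 Measure – % activation relative to 1 µM S1P (100%), per plate · System – stable CHO line with human S1P3, Gα16, NFAT-BLA reporter · Timing – cells plated overnight, compound 4 h 37 °C, substrate 2 h RT · Technique – fluorescent BLA substrate, ex 405 nm, em 460/535 nm ratio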
# HTR1E agonist – activates the human 5-HT1E serotonin receptor | 65,000 tested, 0.69% active | P28566 | CHO 5-HT1E Ga15 NFAT-bla reporter, FRET; 0% DMSO wells, 100% control agonist wells | activation, % at 6 µM;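 active means activation above a set limit, the screen-wide mean activation plus 3 SD, cut at about 8.5% in these data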;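 further: 100% = positive control agonist at 1 µM giving full maximal response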
# 5HT1a ag – agonists of human 5-HT1a serotonin receptor; 65,000 tested, 0.56% active; P08908; CHO 5-HT1a Ga15 NFAT-bla reporter, FRET ratio; 0% basal, 100% maximal reference agonist; activation, % at 10 µM;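 active means activation above the screen-wide mean activation plus 3 SD, cut at about 19% in these data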;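 further: 0% = DMSO wells and 100% = 5-CT at EC100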
# 5-HT1A blocker – 5-HT1a (human) receptor antagonism; P08908; CHO 5-HT1a Ga15 NFAT-bla reporter, antagonist mode; inhibition, % at 10 µM; 62,000 tested, 0.68% active;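 active means inhibition above the mean of all tested compounds plus 3 SD, cut at about 43% in these data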;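 further: receptor stimulated by 5-CT agonist at 100 nM near EC80; beta-lactamase reporter measured by ratiometric fluorescence of a cleavable substrate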
# S1P1 ag pot – S1P1 (human) agonism or agonism potentiation. AID 449. P21453. 56,000 tested, 0.57% active. S1P1 CRE-bla cells, forskolin, beta-lactamase FRET, potentiator mode; S1P1 agonist co-added at EC20, 2 nM; 100% = saturating reference agonist, 0% = basal. activation, % at 9.5 µM;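 active means activation above a cutoff set at the mean activation of all tested compounds plus 3 SD, cut at about 54% in these data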;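 further: forskolin at 4 µM as EC80 and the EC20 agonist is SEW2871; 100% = SEW2871 at its EC100 plus forskolin at EC80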
# HTR1E antagonist – blocks the human 5-HT1E serotonin receptor; CHO 5-HT1E Ga15 NFAT-bla reporter, FRET, antagonist; P28566; inhibition, % at 6 µM; AID 571; 65,000 tested, 0.99% active;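 active means inhibition above a set limit, the mean inhibition across every tested compound plus 3 SD, cut at about 29% in these data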;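 further: signal is the 460 over 535 nm emission ratio of beta-lactamase substrate; 0% = agonist plus DMSO wells and 100% = wells without agonist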
# Starred values were filed as active, the others as inactive; x = no result given. Rows were chosen to be rich in hits. Some 2.9% of all compounds tested hit in one or more screens of this group.
SMILES,S1P3 agonist,HTR1E agonist,5HT1a ag,5-HT1A blocker,S1P1 ag pot,HTR1E antagonist
COc1ccc(C(C(=O)OC(C)CN(C)C)c2ccccc2)cc1 (configuration not stated),0,-1,-2,-5,-8,2
Cc1ccccc1Cn1nc(C)c(NC(=O)c2noc3c2CC(C(C)(C)C)CC3)c1C (configuration not stated),-1,1,4,-10,7,0
CCOc1cc(NC(=O)c2ccco2)c(OCC)cc1NC(=O)CCc1ccc(OC)cc1,0,-1,-1,-2,-8,-8
Cc1nn2c(C(F)(F)F)cc(-c3ccc(Cl)cc3)nc2c1C(=O)N1CCOCC1,-2,38*,-4,-7,-9,-7
CC1(C)Cc2c(c(N3CCOCC3)nc3snc(Br)c23)CO1,-3,-1,2,x,-32,24
CCOc1ccc(-c2nc(CSc3nncs3)cs2)cc1OC,x,0,2,13,x,27
CC1CCN(c2nc3c(c(=O)[nH]c(=O)n3C)n2Cc2ccccc2Cl)CC1,2,1,3,-21,-25,-8
CCOC(=O)c1c(NC(=O)c2nn(CC)cc2Br)c(C#N)cn1-c1ccccc1,0,0,1,18,-26,40*
Cc1ccc(C(=O)N2CCN(c3cccc(Cl)c3)CC2)cc1C,-2,1,2,8,24,5
O=C(Nc1ccc2oc(-c3ccccc3Cl)nc2c1)c1cncc(Br)c1,0,0,64*,-8,-16,2
Cc1cccc(-c2nc(C#N)c(NC3CCCCC3)o2)c1,-4,0,-1,x,68*,55*
COc1ccc2[nH]c3c(c2c1)CN(C)CC3,-1,1,102*,7,15,29*
Cc1ccc(C(=O)OCc2nnc(-c3ccccc3)o2)o1,-1,0,-2,8,-2,0
CCOC(=O)c1cc2occc2n1CC(=O)N1CCCc2ccccc21,0,0,0,9,2,-10
COC(=O)c1cc(Br)c(=O)n(CC(C)C)c1,-1,9.5*,0,0,-1,-5
Cc1cc(C(c2nnnn2Cc2ccccc2)N2CCOCC2)c(C)n1-c1ccc2c(c1)OCO2 (configuration not stated),0,0,0,10,0,1
Cc1ccc(C)c(NC(=O)CSc2nc3c(c(=O)n2C)SC(C)C3)c1 (configuration not stated),0,1,2,-4,-9,4
Cc1ccc(Cl)cc1NC(=O)Cn1cc2c(n1)CCCC2,-1,0,-2,8,1,0
CC(=O)c1cc2c(cc1NC(=O)CN1CCCCC1C)OCO2 (configuration not stated),x,0,0,6,x,1
CC(C)CSc1nc(N2CCOCC2)c2c(c1C#N)CC(C)(C)SC2,-3,-1,-1,x,-12,29*
Cc1cc(C)nc(N2CCN(c3nc(C)nc4c3oc3ccccc34)CC2)n1,x,-1,0,5,x,-9
CCCCS(=O)(=O)/C=C\C=C/S(=O)(=O)CCCC,x,-2,-9,102*,x,107*
CCC(CC)C(=O)Nc1cc(=O)n(C)c(=O)n1C,1,0,36*,12,-24,9
COC(=O)c1ccc(-c2sc3nc(N4CCOCC4)c4c(c3c2N)CCCC4)o1,1,5,25*,x,-34,12
O=C(CSc1nc2ccccc2c(=O)n1CC1CCCO1)NCC1CCCO1 (configuration not stated),0,0,0,-1,-13,-3
COc1ccc(-c2nc(C#N)c(NCc3ccc(F)cc3)o2)cc1OC,0,1,0,3,-17,30*
Cc1ccc(-n2c(=O)c(C#N)cc3c(=O)n4ccccc4nc32)cc1,4,8,30*,-25,-11,-6
